Source: article PMC5826771 (Molecular pharmaceutics, 2017)
Where a SMILES comes first, the peptide text is derived from it. [ ]: non-standard residue; d: D form. Sar = CNCC(=O)O

Key:
hPepT1 [1] = target: T1, hPepT1 (Homo sapiens, UniProt P46059); format: cell-based
T1 sequence (P46059 1-708): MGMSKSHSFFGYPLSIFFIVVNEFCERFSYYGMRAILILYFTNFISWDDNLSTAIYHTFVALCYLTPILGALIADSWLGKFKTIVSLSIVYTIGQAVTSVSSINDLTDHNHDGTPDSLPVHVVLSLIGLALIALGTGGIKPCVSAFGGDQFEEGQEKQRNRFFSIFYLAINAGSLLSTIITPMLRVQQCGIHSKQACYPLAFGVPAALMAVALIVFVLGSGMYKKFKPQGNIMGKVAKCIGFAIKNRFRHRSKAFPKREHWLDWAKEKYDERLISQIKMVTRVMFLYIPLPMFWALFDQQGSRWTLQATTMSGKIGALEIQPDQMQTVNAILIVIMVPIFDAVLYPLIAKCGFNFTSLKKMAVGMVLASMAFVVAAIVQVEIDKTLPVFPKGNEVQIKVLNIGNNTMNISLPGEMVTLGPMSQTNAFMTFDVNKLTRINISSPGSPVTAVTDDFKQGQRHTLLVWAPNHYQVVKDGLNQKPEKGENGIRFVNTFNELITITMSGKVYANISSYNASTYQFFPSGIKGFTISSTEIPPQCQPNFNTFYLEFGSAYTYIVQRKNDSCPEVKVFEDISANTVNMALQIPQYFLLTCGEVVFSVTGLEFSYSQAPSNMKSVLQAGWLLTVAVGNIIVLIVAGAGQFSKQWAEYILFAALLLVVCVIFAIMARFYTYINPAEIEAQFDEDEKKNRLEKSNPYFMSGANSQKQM

hPepT1 [2] = target: T1, hPepT1; details: cited from earlier work
hPepT1 [3] = target: T1, hPepT1; format: cell-based; details: hPepT1-expressing oocytes; for induction of inward current (in words): pH 6.0, voltage clamp −50 mV
Summary of the method: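 Stage V–VI X. laevis oocytes were collagenase-treated, defolliculated, held at 18 °C in modified Barth's medium with gentamicin, and injected with 50 ng hPepT1 cRNA, with water-injected controls. TEVC clamped at −50 mV under pH 7.5 buffer, then NaCl buffer pH 6.0 ± test compound to steady state, then washout. Induced current = steady-state difference, expressed relative to 1 mM or 250 µM glycylsarcosine currents.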

IC50 (hPepT1 [1]) | induction of inward current (in words) (hPepT1 [3]) | induced inward current (hPepT1 [3]; 1 mM, buffer pH 6.0, clamped at −50 mV) | SMILES | identified as hPepT1 inhibitor (hPepT1 [2])
3.9 mM | induced significant inward currents |  | COC(=O)[C@H](Cc1ccccc1)NC(=O)[C@@H](N)CC(=O)O [aspartame] (H-Asp-Phe-OMe) | inhibitor
 | induced significant inward currents |  | Nc1ccc(CC(=O)O)cc1 [4-amino PA, 4-amino phenyl acetic acid] | 
 |  | 300–400 nA | CN(CC(=O)O)C(=O)CN [glycylsarcosine] (H-Gly-[Sar]-OH) | 
